Experimental data taken from ChEMBL document CHEMBL4689842, “EUbOPEN Chemogenomics Library wave 1” (2021).
Where “and” joins values, the source holds several entries; their conditions need not be identical. Equal entries are not always repeated.

System: U2OS
Test: Multiplex assay against U2OS
Assay type: toxicity, cell-based
Conditions: human
Method in brief: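 Live cells carried four stains from seeding: Hoechst33342, BioTracker Green Microtubule Cytoskeleton Dye, MitoTracker Red and Annexin V Alexa Fluor 680. They were imaged on a CQ1 microscope at 37°C and 5% CO2 after compound addition. Using CellPathfinder machine-learning gating, cells were split into Hoechst high-intensity objects or normal cells, normal cells into healthy, pyknosed or fragmented nuclei, and pyknosed cells into mitotic or apoptotic; tubulin, mitochondrial-mass and membrane-permeability phenotypes are per cents of healthy-nucleus cells.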

[1] = 12 h, 10 µM, compound concentration 10 uM, replicate 1
[2] = 12 h, 10 µM, compound concentration 10 uM, replicate 2
[3] = 24 h, 10 µM, compound concentration 10 uM, replicate 1
[4] = 24 h, 10 µM, compound concentration 10 uM, replicate 2
[5] = 12 h, 1 µM, compound concentration 1 uM, replicate 1
[6] = 12 h, 1 µM, compound concentration 1 uM, replicate 2
[7] = 24 h, 1 µM, compound concentration 1 uM, replicate 1
[8] = 24 h, 1 µM, compound concentration 1 uM, replicate 2
[9] = 48 h, 1 µM, compound concentration 1 uM, replicate 1
[10] = 48 h, 1 µM, compound concentration 1 uM, replicate 2
[11] = 48 h, 10 µM, compound concentration 10 uM, replicate 1
[12] = 48 h, 10 µM, compound concentration 10 uM, replicate 2

## COc1ccc(Oc2cc(NCCC(F)(F)F)c3ncc(-c4ccc(C(=O)NC5CC5)c(C)c4)n3n2)c(F)c1F [BAY-1217389]
[1]
  Population Apoptotic (%): 40% and 58%
  Population Fragmented Nuclei (%): 9% and 11%
  Population Healthy Nuclei (%): 83% and 73%
  Population Hoechst High Intensity Objects (%): 4%
  Population Membrane Permeable-Phenotype (%): 66% and 23%
  Population Mitotic Cells (%): 60% and 41%
  Population Normal (%): 95%
  Population Pyknosed Nuclei (%): 7% and 15%
  Population Tubulin-Different-Phenotype (%): 97% and 100%
  Total Cell Count: 148 and 164
[2]
  Population Apoptotic (%): 60% and 55%
  Population Fragmented Nuclei (%): 19%
  Population Healthy Nuclei (%): 85% and 59%
  Population Hoechst High Intensity Objects (%): 17% and 11%
  Population Membrane Permeable-Phenotype (%): 53% and 63%
  Population Mitotic Cells (%): 40% and 45%
  Population Normal (%): 82% and 88%
  Population Tubulin-Different-Phenotype (%): 88%
  Total Cell Count: 114 and 108
[3]
  Population Apoptotic (%): 52% and 69%
  Population Fragmented Nuclei (%): 10% and 14%
  Population Healthy Nuclei (%): 77% and 65%
  Population Hoechst High Intensity Objects (%): 5% and 2%
  Population Membrane Permeable-Phenotype (%): 38% and 41%
  Population Mitochondria Different-Phenotype (%): 44% and 83%
  Population Mitotic Cells (%): 47% and 30%
  Population Normal (%): 94% and 97%
  Population Pyknosed Nuclei (%): 11% and 20%
  Population Tubulin-Different-Phenotype (%): 92% and 99%
  Total Cell Count: 154 and 167
[4]
  Population Apoptotic (%): 50% and 60%
  Population Fragmented Nuclei (%): 13%
  Population Healthy Nuclei (%): 75% and 54%
  Population Hoechst High Intensity Objects (%): 10% and 13%
  Population Membrane Permeable-Phenotype (%): 39% and 78%
  Population Mitochondria Different-Phenotype (%): 59% and 95%
  Population Mitotic Cells (%): 50% and 39%
  Population Normal (%): 89% and 86%
  Population Pyknosed Nuclei (%): 14% and 32%
  Population Tubulin-Different-Phenotype (%): 87% and 100%
  Total Cell Count: 110 and 101

## Cc1c(-c2ccc(O)cc2)n(Cc2ccc(OCCN3CCCCCC3)cc2)c2ccc(O)cc12 [BAZEDOXIFENE]
[5]
  Population Apoptotic (%): 58%
  Population Fragmented Nuclei (%): 22%
  Population Healthy Nuclei (%): 67%
  Population Hoechst High Intensity Objects (%): 15%
  Population Membrane Permeable-Phenotype (%): 3%
  Population Mitochondria Different-Phenotype (%): 13%
  Population Mitotic Cells (%): 41%
  Population Normal (%): 84%
  Population Pyknosed Nuclei (%): 9%
  Population Tubulin-Different-Phenotype (%): 20%
  Total Cell Count: 144
[6]
  Population Apoptotic (%): 0%
  Population Fragmented Nuclei (%): 13%
  Population Healthy Nuclei (%): 81%
  Population Hoechst High Intensity Objects (%): 10%
  Population Membrane Permeable-Phenotype (%): 5%
  Population Mitochondria Different-Phenotype (%): 20%
  Population Mitotic Cells (%): 100%
  Population Normal (%): 89%
  Population Pyknosed Nuclei (%): 4%
  Population Tubulin-Different-Phenotype (%): 17%
  Total Cell Count: 48
[1]
  Population Apoptotic (%): 41%
  Population Fragmented Nuclei (%): 24%
  Population Healthy Nuclei (%): 43%
  Population Hoechst High Intensity Objects (%): 4%
  Population Membrane Permeable-Phenotype (%): 23%
  Population Mitochondria Different-Phenotype (%): 97%
  Population Mitotic Cells (%): 58%
  Population Normal (%): 95%
  Population Pyknosed Nuclei (%): 32%
  Population Tubulin-Different-Phenotype (%): 98%
  Total Cell Count: 190
[2]
  Population Apoptotic (%): 60%
  Population Fragmented Nuclei (%): 7%
  Population Healthy Nuclei (%): 56%
  Population Hoechst High Intensity Objects (%): 2%
  Population Membrane Permeable-Phenotype (%): 26%
  Population Mitochondria Different-Phenotype (%): 100%
  Population Mitotic Cells (%): 40%
  Population Normal (%): 97%
  Population Pyknosed Nuclei (%): 36%
  Population Tubulin-Different-Phenotype (%): 100%
  Total Cell Count: 42
[7]
  Population Apoptotic (%): 24%
  Population Fragmented Nuclei (%): 15%
  Population Healthy Nuclei (%): 66%
  Population Hoechst High Intensity Objects (%): 11%
  Population Membrane Permeable-Phenotype (%): 3%
  Population Mitochondria Different-Phenotype (%): 9%
  Population Mitotic Cells (%): 76%
  Population Normal (%): 88%
  Population Pyknosed Nuclei (%): 17%
  Population Tubulin-Different-Phenotype (%): 11%
  Total Cell Count: 157
[8]
  Population Apoptotic (%): 11%
  Population Fragmented Nuclei (%): 8%
  Population Healthy Nuclei (%): 75%
  Population Hoechst High Intensity Objects (%): 3%
  Population Membrane Permeable-Phenotype (%): 2%
  Population Mitochondria Different-Phenotype (%): 6%
  Population Mitotic Cells (%): 88%
  Population Normal (%): 96%
  Population Pyknosed Nuclei (%): 15%
  Population Tubulin-Different-Phenotype (%): 15%
  Total Cell Count: 60
[3]
  Population Apoptotic (%): 73%
  Population Fragmented Nuclei (%): 32%
  Population Healthy Nuclei (%): 26%
  Population Hoechst High Intensity Objects (%): 4%
  Population Membrane Permeable-Phenotype (%): 50%
  Population Mitochondria Different-Phenotype (%): 100%
  Population Mitotic Cells (%): 26%
  Population Normal (%): 95%
  Population Pyknosed Nuclei (%): 40%
  Population Tubulin-Different-Phenotype (%): 98%
  Total Cell Count: 213
[4]
  Population Apoptotic (%): 68%
  Population Fragmented Nuclei (%): 22%
  Population Healthy Nuclei (%): 30%
  Population Hoechst High Intensity Objects (%): 20%
  Population Membrane Permeable-Phenotype (%): 75%
  Population Mitotic Cells (%): 31%
  Population Normal (%): 80%
  Population Pyknosed Nuclei (%): 47%
  Population Tubulin-Different-Phenotype (%): 100%
  Total Cell Count: 50
[9]
  Population Apoptotic (%): 53%
  Population Fragmented Nuclei (%): 11%
  Population Healthy Nuclei (%): 80%
  Population Hoechst High Intensity Objects (%): 7%
  Population Membrane Permeable-Phenotype (%): 2%
  Population Mitochondria Different-Phenotype (%): 13%
  Population Mitotic Cells (%): 46%
  Population Normal (%): 92%
  Population Pyknosed Nuclei (%): 8%
  Population Tubulin-Different-Phenotype (%): 8%
  Total Cell Count: 197
[10]
  Population Apoptotic (%): 36%
  Population Fragmented Nuclei (%): 14%
  Population Healthy Nuclei (%): 75%
  Population Hoechst High Intensity Objects (%): 3%
  Population Membrane Permeable-Phenotype (%): 8%
  Population Mitochondria Different-Phenotype (%): 16%
  Population Mitotic Cells (%): 63%
  Population Normal (%): 96%
  Population Pyknosed Nuclei (%): 11%
  Population Tubulin-Different-Phenotype (%): 22%
  Total Cell Count: 104
[11]
  Population Apoptotic (%): 95%
  Population Fragmented Nuclei (%): 39%
  Population Healthy Nuclei (%): 5%
  Population Hoechst High Intensity Objects (%): 9%
  Population Membrane Permeable-Phenotype (%): 77%
  Population Mitotic Cells (%): 4%
  Population Normal (%): 90%
  Population Pyknosed Nuclei (%): 55%
  Population Tubulin-Different-Phenotype (%): 88%
  Total Cell Count: 177
[12]
  Population Apoptotic (%): 100%
  Population Fragmented Nuclei (%): 13%
  Population Healthy Nuclei (%): 48%
  Population Hoechst High Intensity Objects (%): 32%
  Population Membrane Permeable-Phenotype (%): 92%
  Population Mitochondria Different-Phenotype (%): 100%
  Population Mitotic Cells (%): 0%
  Population Normal (%): 67%
  Population Pyknosed Nuclei (%): 37%
  Population Tubulin-Different-Phenotype (%): 100%
  Total Cell Count: 43
